# This is a sample that favours compounds with a hit; in the whole collection about 2.6% have one here.
# SENP7 block: blocks the human protease SENP7; Q9BQF6; recombinant SENP7, Z-RLRGG-aminoluciferin luminescence, 40 min; inhibition, % at 5 µM; hit rate 1.5% among 330,000;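 active means inhibition above about 50% at the single test dose, limit read from the data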;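 further: plate controls were DMSO with enzyme for no effect and no enzyme buffer wells for full effect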
# Platelet DG rel: modulates dense granule release in human platelets. human platelet-rich plasma, SFLLRN dense granule ATP release, luminescence. inhibition, %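 (compounds screened at 7.5 µM in platelet-rich plasma)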. hit rate 0.22% among 300,000. AID 1663;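 active means mean replicate score, as percent of positive control, at or above 50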
# SENP1 inh: inhibitors of human SENP1 SUMO protease catalytic domain | Q9P0U3 | recombinant SENP1 catalytic domain, CyPet-SUMO1-YPet FRET cleavage | inhibition, % at 10 µM | hit rate 0.21% among 360,000;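 active means inhibition at least 30% at 10 µM, raw YFP signal under a set limit, fluorescence ratio 0.5 to 1.5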;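 further: 0% = enzyme with DMSO and 100% = no enzyme wells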
# Target sequence (Q9P0U3 419-644 limits assumed): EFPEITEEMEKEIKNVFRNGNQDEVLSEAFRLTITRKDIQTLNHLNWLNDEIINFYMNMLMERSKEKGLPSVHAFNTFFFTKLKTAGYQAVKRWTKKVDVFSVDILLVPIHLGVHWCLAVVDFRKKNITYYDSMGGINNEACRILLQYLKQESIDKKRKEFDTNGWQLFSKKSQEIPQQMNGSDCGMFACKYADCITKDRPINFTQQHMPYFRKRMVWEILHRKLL
#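 Compound: 10 µM single point, 0.5% DMSO; Test system: hSENP1 catalytic domain, recombinant; Timing: 50 min reaction at room temperature; Technique: FRET, CFP and YFP emission; Control set: no-enzyme wells low, DMSO-plus-enzyme wells high control.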
# SENP8 block-1: inhibitors of human SENP8 protease; recombinant SENP8, Nedd8 substrate fluorescence; inhibition, % at 20 µM; hit rate 0.64% among 360,000; in the data active means inhibition mostly above about 40%, no sharp cut-off; inactive means mostly below about 27%
# SENP6 block: inhibitors of human SENP6 protease. Recombinant SENP6 catalytic domain, aminoluciferin luminescence. inhibition, % at 10 µM. hit rate 1.8% among 330,000;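 active means inhibition above about 50% at the single tested dose, limit read from the data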;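 further: plate controls were DMSO wells with enzyme for no effect and DMSO wells lacking enzyme for full effect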
# SENP8 block-2: inhibitors of human SENP8 protease; Q96LD8; purified SENP8, Z-RLRGG-aminoluciferin cleavage, luminescence; inhibition, % at 10 µM; hit rate 1.2% among 330,000; in the data active means inhibition above about 50%
# * hit, by the source's call; nt = no result given.
SMILES,SENP7 block,Platelet DG rel,SENP1 inh,SENP8 block-1,SENP6 block,SENP8 block-2
Oc1cccc(/C=N/N2CCCCC2)c1O,-9,5,0,22,-14,-17
C=CCC[C@@H](Cc1ccc(F)cc1)C(=O)OC[C@@H](Cc1c[nH]c2ccccc12)NC(=O)[C@H](CC=C)CC(=O)N(CCO)Cc1ccccc1,-9,nt,-1,14,-2,-7
O=C1[C@@H]2[C@@H](CN3CN(c4ccccc4)N=C(c4ccccc4)[C@@]23c2ccccc2)C(=O)N1c1ccccc1,nt,nt,-63,-468,nt,nt
Cn1c(=O)[nH]c(=O)c2c1nc(N1CCCCCC1)n2CC(N)=O,-1,70*,1,6,8,7
COc1ccc(OC)c(NS(=O)(=O)c2ccc(-c3coc(C)n3)cc2)c1,-2,3,2,11,13,0
CC(=O)Nc1ccc(NC(=O)c2cc(C3CC3)nc3c2cnn3C(C)C)cc1,-2,nt,2,-7,-12,8
CC(=O)Nc1cccc(N2C(=O)CC(Cc3ccccc3)C2=O)c1 (centres undefined),5,57*,-1,13,19,12
COc1ccc(NC(C)=O)cc1S(=O)(=O)N1CCn2cccc2C1C (centres undefined),-1,nt,-13,-25,-12,14
CCCCNC(=O)Nc1ccc(Br)cn1,7,53*,1,19,-10,-9
O=C(Nc1cccc(NC(=O)c2cccnc2Cl)c1)c1ccco1,7,112*,-1,6,12,1
Oc1ccc(N=Nc2ccc3c(c2)OCCO3)c2cccnc12,-10,7,5,40*,-9,-11
O=C1C2C3C=CC([C@@H]2C(=O)N1c1nccs1)C31CC1 (some centres undefined),-3,2,1,8,-22,-11
COc1ccc(C(=O)N2CCCC(c3nc(-c4ccc(OC)c(OC)c4)no3)C2)c(OC)c1 (centres undefined),2,50*,2,13,-14,-4
CC(C)(C)C(=O)CSc1nc2c(c(-c3cccs3)c1C#N)CCC2,-5,-8,-17,-222,5,-2
CC(C)(C)C(=O)[C@@H]1[C@@H]2C(=O)N(c3ccc4c(c3)OCCO4)C(=O)[C@@H]2C2c3ccccc3C=CN21 (some centres undefined),10,-9,9,60*,24,14
N#CC(=C1CCCC1)c1nc(-c2cc3ccccc3oc2=O)cs1,16,-10,2,-297,-13,-16
Cc1ccc(NC(=O)CCCn2c(=S)[nH]c3ccsc3c2=O)cc1C,2,-4,0,-94,-8,0
O=C1C(Cl)=C(NS(=O)(=O)c2ccc([N+](=O)[O-])cc2)C(=O)c2ccccc21,16,4,3,53*,12,11
Cc1onc(-c2c(Cl)cccc2Cl)c1C(=O)c1ccccc1,-1,5,2,13,-41,-7
O=C(Nc1cccc(F)c1)N1CCC(c2ccccc2)CC1,1,-4,2,26,7,-4
Cc1ccc(O)c(N=NC2=C(O)CC(C)(C)CC2=O)c1,-4,24,22,42*,-19,-3
O=C(N/N=C/c1cccc(O)c1)N/N=C/c1cccc(O)c1,-7,13,-1,-1,5,-9
Cn1cc(Cl)c(C(=O)Nc2nc3ccc([N+](=O)[O-])cc3s2)n1,90*,-1,-75,7,65*,58*
CC(C)Cc1csc(NC(=O)c2ccc(F)cc2)c1C(=O)O,2,9,1,-49,89*,84*
Cc1nc2sccn2c(=O)c1S(=O)(=O)N1CCN(c2ccccc2F)CC1,nt,nt,0,5,nt,nt
SMILES,SENP7 block,Platelet DG rel,SENP1 inh,SENP8 block-1,SENP6 block,SENP8 block-2
CCOc1cc(C2Nc3cccc4cccc(c34)N2)ccc1O,2,2,-25,59*,31,2
O=C1/C(=C\c2cc(Br)cc(Br)c2O)SC(=S)N1Cc1ccccc1,-5,-3,14,40*,13,4
O=C(N/N=C/c1c(Cl)cccc1Cl)c1ccc(F)cc1,-9,4,0,3,-16,-9
O=S(=O)(/N=C/c1c(O)ccc2ccccc12)c1ccccc1,10,-7,-50,-51,15,2
COC1=CC(=O)c2ccccc2C1=O,18,nt,2,-221,56*,51*
CC(=O)c1cc(C#N)c(SCC(=O)O)nc1C,10,27,4,11,9,1

# Screening data as filed in PubChem BioAssay.
